The values below come from publication PMC5939375 (Biochemistry, 2016).

SMILES strings stand for the structures. “Also recorded” adds a separate entry of the source.

For data set [1], the target named is T1, reduced WT FDTS (Thermotoga maritima, UniProt Q9WYT0).
T1 sequence (Q9WYT0 1-220): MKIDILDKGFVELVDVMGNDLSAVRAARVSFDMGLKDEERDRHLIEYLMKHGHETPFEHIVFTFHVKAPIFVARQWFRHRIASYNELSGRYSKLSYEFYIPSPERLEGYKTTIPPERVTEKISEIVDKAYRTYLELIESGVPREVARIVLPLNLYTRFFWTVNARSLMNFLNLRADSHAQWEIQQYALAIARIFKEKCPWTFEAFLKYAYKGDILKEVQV
Particulars: cited from earlier work.

Data set [2] concerns the target T1, reduced WT FDTS. Nature of the data set: Reactivity of dUMP analogs with reduced FDTS in the presence of CH2THF. Format: biochemical. To be noted: anaerobic, 0.1 M Tris-HCl pH 8 at 25 °C; 200 μM CH2THF; 10 mM dU or 200 μM dUMS; over four hours. In outline: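 Recombinant T. maritima WT enzyme, purified, converted to apo-protein with concentrated NaCl, and reconstituted with exogenous FAD after desalting. Run in anaerobic cuvettes in 0.1 M Tris-HCl, pH 8, 25 °C. To reduced enzyme, CH2THF (200 μM final) was added first, then test compound (final concentration as listed). Flavin spectra were followed by scanning spectrophotometry. The mixture was afterwards analysed by HPLC for 2′-deoxythymidine-5′-monosulfate.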

Data set [3] concerns the target T2, WT FDTS (Thermotoga maritima, UniProt Q9WYT0). The experiment in a line: Spectrophotometric titration of oxidized WT FDTS with ligand. It counts as binding.
The target of data set [4] is T3, R90A FDTS (Thermotoga maritima, UniProt Q9WYT0, R90A). Nature of the data set: Spectrophotometric titration of R90A FDTS with ligand. Format: binding.
T3 sequence (Q9WYT0 whole entry R90A): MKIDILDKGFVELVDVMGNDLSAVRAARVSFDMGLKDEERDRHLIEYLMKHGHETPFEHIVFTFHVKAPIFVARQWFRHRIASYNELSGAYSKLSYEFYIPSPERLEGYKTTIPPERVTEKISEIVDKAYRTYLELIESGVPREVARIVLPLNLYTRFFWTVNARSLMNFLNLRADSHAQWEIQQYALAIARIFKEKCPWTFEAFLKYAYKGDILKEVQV
Data set [5] concerns the target T4, R174A FDTS (Thermotoga maritima, UniProt Q9WYT0, R174A). The experiment in a line: Spectrophotometric titration of R174A FDTS with ligand. Format: binding.
Data set [6] has as its target T4, R174A FDTS. Particulars: R174A variant; oxidative half-reaction with dUMP and CH2THF; cited from earlier work.
The target in data set [7] is T3, R90A FDTS. Particulars: R90A variant; oxidative half-reaction with dUMP and CH2THF; cited from earlier work.
The conditions of data set [8]: cited from earlier work.
Data set [9] has as its target T2, WT FDTS.

T4 sequence (Q9WYT0 whole entry R174A): as the sequence (Q9WYT0 whole entry R90A) above, with A90R, R174A counted along it

On to `O=c1[nH]c(=O)n([C@H]2C[C@H](O)[C@@H](COP(=O)(O)O)O2)cc1F` [5F-dUMP, 5-fluoro-2′-deoxyuridine-5′-monophosphate], for which the “oxidation of reduced FDTS in the presence of CH2THF” value in data set [1] is given as “cannot oxidize reduced FDTS”.
With `O=c1ccn([C@H]2C[C@H](O)[C@@H](CO)O2)c(=O)[nH]1` [dU, 2′-Deoxyuridine], the “oxidation of reduced FDTS flavin in the presence of CH2THF” value in [2] is listed as “failed to oxidize reduced WT FDTS; also recorded: neither dU nor dUMS cause oxidation of the reduced flavin; also recorded: No oxidation of the flavin occurred”. The “loss of binding energy” value in [3] (dU binding to WT FDTS vs dUMP) is given as ~ 5.2 kcal/mol.
On to `O=c1ccn([C@H]2C[C@H](O)[C@@H](COP(=O)(O)O)O2)c(=O)[nH]1` [dUMP, 2′-deoxyuridine-5′-monophosphate], for which the Kd – broadly, the concentration at which binding is half-saturated – was 14 ± 2 µM in data set [4]; 109 ± 6 µM in [5]; about 0.03 µM in data set [3] (Kd, WT FDTS, 0.1 M Tris-HCl, pH 8 at 25 °C, estimate from fitting to Eq. 1). In addition, the results for the “loss of binding energy” value in data set [4] (dUMP binding to R90A FDTS vs WT) and in data set [5] (dUMP binding to R174A FDTS vs WT) were ~ 4.0 kcal/mol and ~ 5.4 kcal/mol, respectively. Besides, the “rate constant for flavin oxidation, fold smaller than wild-type FDTS” value in data set [6] is 3000 fold; in data set [7], 8 fold. Also, in [8] (aqueous solution), the “pKa for N3 of dUMP” value is 9.3. Moreover, the “pKa of anionic phosphate oxygen of dUMP” value in [8] (phosphate oxygen, reference not given) is “about 7”. In addition, the “pKa of N3 of dUMP bound to FDTS” value in [9] (bound to WT FDTS, by the interaction of R174) was “below 8”. Moreover, the “stabilization of the N3 anion of bound dUMP by R174” value in data set [9] (fully ionized at pH 8) is recorded as “at least 2.8 kcal mol^−1”.
With `O=c1ccn([C@H]2C[C@H](O)[C@@H](COS(=O)(=O)O)O2)c(=O)[nH]1` [dUMS, 2′-deoxyuridine-5′-monosulfate], the “oxidation of reduced FDTS flavin in the presence of CH2THF” value in data set [2] is reported as “unable to oxidize reduced FDTS; also recorded: failed to oxidize reduced FDTS; also recorded: neither dU nor dUMS cause oxidation of the reduced flavin; also recorded: No oxidation of the flavin occurred”.
